In ChEMBL document CHEMBL1130135, “Use of conformationally restricted benzamidines as arginine surrogates in the design of platelet GPIIb-IIIa receptor antagonists” (J Med Chem, 1997):

What follows are molecules tested against T1, Integrin alpha-IIb/beta-3 (Homo sapiens, UniProt P05106+P08514) (assay: Inhibition of fibrinogen binding to purified Fibrinogen Receptor preparation in enzyme-linked immunosorbent assay (ELISA)).
Format: protein-complex assay
In short: (§1)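 ELISA on purified human platelet GPIIb-IIIa with biotinylated fibrinogen as the ligand. Bound fibrinogen was detected with alkaline phosphatase-labeled goat anti-biotin and p-nitrophenyl phosphate substrate. Some runs added BSA at 4.5% (w/v) as a stand-in for plasma albumin.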

T1 sequence (P05106 27-788 limits assumed): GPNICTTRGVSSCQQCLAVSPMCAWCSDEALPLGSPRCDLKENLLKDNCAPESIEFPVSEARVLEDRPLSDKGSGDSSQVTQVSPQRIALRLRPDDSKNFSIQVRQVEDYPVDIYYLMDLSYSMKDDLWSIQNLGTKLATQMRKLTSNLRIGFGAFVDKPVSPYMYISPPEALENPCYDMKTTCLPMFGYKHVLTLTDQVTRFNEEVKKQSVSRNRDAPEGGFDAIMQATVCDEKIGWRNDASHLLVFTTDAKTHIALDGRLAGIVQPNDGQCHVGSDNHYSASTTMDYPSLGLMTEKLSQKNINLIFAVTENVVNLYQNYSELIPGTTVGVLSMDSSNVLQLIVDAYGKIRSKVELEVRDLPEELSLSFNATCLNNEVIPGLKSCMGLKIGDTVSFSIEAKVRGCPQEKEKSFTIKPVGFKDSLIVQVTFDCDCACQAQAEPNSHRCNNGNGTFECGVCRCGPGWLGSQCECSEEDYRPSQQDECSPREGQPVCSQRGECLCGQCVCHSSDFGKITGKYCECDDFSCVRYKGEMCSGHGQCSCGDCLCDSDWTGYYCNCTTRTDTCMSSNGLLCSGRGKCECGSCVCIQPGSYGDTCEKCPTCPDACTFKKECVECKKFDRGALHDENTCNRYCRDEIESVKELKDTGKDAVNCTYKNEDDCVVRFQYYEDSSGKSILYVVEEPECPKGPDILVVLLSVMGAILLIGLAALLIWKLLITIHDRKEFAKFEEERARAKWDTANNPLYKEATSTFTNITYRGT
T1 sequence (P08514 32-887 limits assumed): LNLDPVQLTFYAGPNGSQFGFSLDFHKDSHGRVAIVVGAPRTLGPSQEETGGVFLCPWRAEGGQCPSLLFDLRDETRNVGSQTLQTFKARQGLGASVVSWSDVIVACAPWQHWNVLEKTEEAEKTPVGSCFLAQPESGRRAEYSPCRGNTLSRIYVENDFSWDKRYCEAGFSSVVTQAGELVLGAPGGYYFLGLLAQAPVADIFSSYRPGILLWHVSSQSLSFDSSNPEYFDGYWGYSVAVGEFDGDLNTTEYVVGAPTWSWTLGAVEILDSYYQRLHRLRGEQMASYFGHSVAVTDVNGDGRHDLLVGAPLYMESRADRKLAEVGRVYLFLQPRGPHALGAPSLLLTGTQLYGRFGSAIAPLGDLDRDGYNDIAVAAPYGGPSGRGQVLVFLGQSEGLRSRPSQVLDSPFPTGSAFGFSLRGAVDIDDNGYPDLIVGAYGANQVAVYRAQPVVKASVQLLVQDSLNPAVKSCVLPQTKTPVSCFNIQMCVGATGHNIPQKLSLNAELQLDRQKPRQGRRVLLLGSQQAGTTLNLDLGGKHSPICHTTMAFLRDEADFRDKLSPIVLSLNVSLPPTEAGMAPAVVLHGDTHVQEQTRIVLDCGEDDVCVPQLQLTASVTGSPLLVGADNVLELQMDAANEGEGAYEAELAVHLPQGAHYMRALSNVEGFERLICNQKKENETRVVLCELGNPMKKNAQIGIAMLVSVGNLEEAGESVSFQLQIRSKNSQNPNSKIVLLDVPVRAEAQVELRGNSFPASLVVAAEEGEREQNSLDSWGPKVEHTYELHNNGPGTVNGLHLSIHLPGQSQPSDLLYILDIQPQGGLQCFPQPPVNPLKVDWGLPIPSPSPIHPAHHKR
T1 sequence (P08514 891-1039 limits assumed): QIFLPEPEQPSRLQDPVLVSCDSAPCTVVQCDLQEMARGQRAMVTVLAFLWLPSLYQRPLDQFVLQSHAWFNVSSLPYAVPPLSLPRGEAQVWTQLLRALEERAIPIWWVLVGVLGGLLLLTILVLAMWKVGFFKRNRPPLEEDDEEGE

IC50 [µM]	Structure (SMILES)
3.3	N=C(N)c1ccc2oc(C(=O)NCCCCCCCC(=O)O)cc2c1

These molecules were tested against Integrin alpha-V/beta-3 (Homo sapiens, UniProt P05106+P06756) (assay: Inhibition of adhesive protein binding to alphaV-beta3 vitronectin receptor using ELISA).
Integrin alpha-V/beta-3, sequence (P05106 27-788 limits assumed): as the sequence (P05106 27-788 limits assumed) above
Integrin alpha-V/beta-3, sequence (P06756 31-889 limits assumed): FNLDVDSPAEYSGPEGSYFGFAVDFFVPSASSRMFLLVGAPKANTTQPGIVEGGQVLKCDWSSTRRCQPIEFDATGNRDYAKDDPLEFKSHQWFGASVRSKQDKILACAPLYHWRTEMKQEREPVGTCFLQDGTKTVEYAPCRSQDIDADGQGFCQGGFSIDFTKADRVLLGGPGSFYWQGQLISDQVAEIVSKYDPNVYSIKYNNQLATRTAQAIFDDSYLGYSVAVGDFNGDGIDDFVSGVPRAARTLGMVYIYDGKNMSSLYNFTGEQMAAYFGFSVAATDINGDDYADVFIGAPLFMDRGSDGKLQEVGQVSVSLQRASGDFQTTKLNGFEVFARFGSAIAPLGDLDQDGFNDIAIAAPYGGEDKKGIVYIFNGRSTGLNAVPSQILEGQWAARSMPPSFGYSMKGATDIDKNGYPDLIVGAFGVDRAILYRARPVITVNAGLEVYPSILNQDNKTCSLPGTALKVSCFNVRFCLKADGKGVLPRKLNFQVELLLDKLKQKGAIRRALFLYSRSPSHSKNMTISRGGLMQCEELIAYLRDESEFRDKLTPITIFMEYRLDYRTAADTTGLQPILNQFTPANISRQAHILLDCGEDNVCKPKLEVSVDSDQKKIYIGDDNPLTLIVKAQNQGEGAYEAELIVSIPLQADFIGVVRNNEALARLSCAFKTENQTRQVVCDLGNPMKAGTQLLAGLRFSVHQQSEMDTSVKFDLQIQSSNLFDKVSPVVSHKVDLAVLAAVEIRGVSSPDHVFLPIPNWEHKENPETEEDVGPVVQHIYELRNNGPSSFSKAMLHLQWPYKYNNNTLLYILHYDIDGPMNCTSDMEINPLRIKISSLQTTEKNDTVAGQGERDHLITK
Integrin alpha-V/beta-3, sequence (P06756 891-1048 limits assumed): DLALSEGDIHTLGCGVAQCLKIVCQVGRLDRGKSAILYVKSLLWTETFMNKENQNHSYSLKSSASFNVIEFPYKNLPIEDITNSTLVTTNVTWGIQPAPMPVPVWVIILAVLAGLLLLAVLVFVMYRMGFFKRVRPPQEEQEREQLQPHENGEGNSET
Format: protein-complex assay
In short: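 Vitronectin receptor ELISA on purified human placenta αvβ3 with biotinylated vitronectin as the ligand. Detection used alkaline phosphatase-labeled goat anti-biotin and p-nitrophenol phosphate. Compounds were tested up to 100 μM.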

IC50 [µM]	Structure (SMILES)
> 100	N=C(N)c1ccc2c(C(=O)NCCCCCCC(=O)O)c[nH]c2c1
> 100	N=C(N)c1ccc2oc(C(=O)NCCCCCCC(=O)O)cc2c1
> 100	N=C(N)c1ccc2c(C(=O)NCCCCCCC(=O)O)[nH]nc2c1

These molecules were tested against T1, Integrin alpha-IIb/beta-3 (assay: Antagonism of fibrinogen binding to a purified human fibrinogen receptor preparation.).
Format: protein-complex assay
In short: as §1

Structure (SMILES)	IC50 [µM]
N=C(N)c1ccc2sc(C(=O)NCCCCCCC(=O)O)cc2c1	0.85
N=C(N)c1ccc(OCC(=O)NCCCCCCC(=O)O)cc1	1.1
Cn1c(C(=O)NCCCCCCC(=O)O)cc2cc(C(=N)N)ccc21	2.9
N=C(N)c1ccc2[nH]c(C(=O)NCCCCC(CC(=O)O)c3ccccc3)cc2c1 (stereo not drawn)	0.46
N=C(N)c1ccc2oc(C(=O)NCCCCCC(=O)O)cc2c1	2.3
CN(CCCCCCC(=O)O)C(=O)c1cc2cc(C(=N)N)ccc2[nH]1	0.34
N=C(N)c1ccc2[nH]c(C(=O)NCc3ccc(CCC(=O)O)cc3)cc2c1	4
Cc1c(C(=O)NCCCCCCC(=O)O)[nH]c2ccc(C(=N)N)cc12	1.7
N=C(N)c1ccc2c(C(=O)NCCCCCCC(=O)O)[nH]nc2c1	0.02
N=C(N)c1ccc2cc(C(=O)NCCCCCCC(=O)O)oc2c1	1.1

More lines, now with the values ahead:

IC50 [µM]	Structure (SMILES)
9.9	N=C(N)c1ccc2[nH]c(C(=O)NCC(=O)NCCCC(=O)O)cc2c1
27	CCC(CCCCCNC(=O)c1cc2cc(C(=N)N)ccc2[nH]1)C(=O)O (stereo not drawn)
0.79	CCCCC(CCCCNC(=O)c1cc2cc(C(=N)N)ccc2[nH]1)CC(=O)O (stereo not drawn)
6.9	CC(CCCCCNC(=O)c1cc2cc(C(=N)N)ccc2[nH]1)C(=O)O (stereo not drawn)
0.76	N=C(N)c1ccc2[nH]c(C(=O)NCCC(=O)NCCC(=O)O)cc2c1
0.44	CCC(CCCCNC(=O)c1cc2cc(C(=N)N)ccc2[nH]1)CC(=O)O (stereo not drawn)
0.59	CCCCCCC(CCCCNC(=O)c1cc2cc(C(=N)N)ccc2[nH]1)CC(=O)O (stereo not drawn)
0.31	CC(CCCCNC(=O)c1cc2cc(C(=N)N)ccc2[nH]1)CC(=O)O (stereo not drawn)
7.4	N=C(N)c1ccc2[nH]c(C(=O)NCCCC(=O)NCC(=O)O)cc2c1
